For data set [1], the system named is Trypanosoma cruzi. Put plainly: Antiparasitic activity against Trypanosoma cruzi 320I04 epimastigotes […] after 72 hrs. Type of data set: functional, organism-based. The gist of the method:
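Free parasite forms (T. cruzi 320I04 epimastigotes; L. chagasi MHOM/BR/74/PP75 promastigotes) exposed to compounds for 72 h at 27 °C. IC50/IC90 taken as the concentrations giving 50% or 90% growth inhibition. Values are representative of one experiment out of three.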

Data set [2] can be described thus: Selectivity index, ratio of CC50 for african green monkey Vero cells to IC50 for Trypanosoma cruzi 320I04 epimastigotes. Type of data set: functional. The gist of the method:
(§1)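 SI calculated as Vero CC50 divided by T. cruzi IC50, or THP-1 CC50 divided by L. chagasi IC50. Both values come from 72 h exposures: parasites at 27 °C, mammalian cells at 37 °C with MTT read-out.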

Another data set concerns Leishmania chagasi. Briefly: Antiparasitic activity against Leishmania chagasi MHOM/BR/74/PP75 promastigotes infected in human THP1 cells after 72 hrs. As to conditions: MHOM/BR/74/PP75, THP-1, 72 h.
A short description of data set [3]: Cytotoxicity against african green monkey Vero cells after 72 hrs by MTT assay. Type of data set: cell-based. Conditions: chlorocebus sabaeus. In outline: (§2)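 Vero or transformed THP-1 cells exposed to a 3-fold compound dilution series, in triplicate, for 72 h at 37 °C. Toxicity read by MTT reduction. CC50/CC90 taken as the concentrations killing 50% or 90% of cells. Values are representative of one experiment out of three.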

Data set [4] relates to Trypanosoma cruzi. Put plainly: Antiparasitic activity against Trypanosoma cruzi 320I04 intracellular amastigotes infected in african green monkey Vero cells after 72 hrs. Type of data set: functional, organism-based. As to conditions: 320I04, Vero.
Data set [5] is described as follows: Selectivity index, ratio of CC50 for african green monkey Vero cells to IC50 for Trypanosoma cruzi 320I04 intracellular amastigotes. It is filed as functional.
The nature of data set [6]: Selectivity index, ratio of CC50 for human THP1 cells to IC50 for Leishmania chagasi MHOM/BR/74/PP75 promastigotes. It is filed as functional, THP-1. In outline: as §1
Data set [7] in a line: Cytotoxicity against human THP1 cells after 72 hrs by MTT assay. Type of data set: cell-based. Conditions: THP-1 cells. In outline:
as §2
(In general: Tetrazolium assays rely on reduction of a dye to a coloured formazan, in cell work by metabolically active cells.)

SMILES strings stand for the structures.

The IC50 is the concentration that inhibits the measured activity by half. The term IC90 denotes the concentration at which the effect reaches the 90% level. In general, CC50 refers to the concentration at which the toxic effect on the cells reaches its halfway point. For `Cc1cccc([C@@H]2C[C@@H]3Cc4ccc5ccccc5c4N2O3)c1`, the half-maximal inhibitory concentration (IC50) with Trypanosoma cruzi [1] is 17 µM; with Leishmania chagasi it was 35.2 µM; in the data set with Trypanosoma cruzi [4], above 100 µM. Further, the results for the IC90 with Trypanosoma cruzi [1], with Leishmania chagasi and in the data set with Trypanosoma cruzi [4] were 44.1 µM, 41.2 µM and above 100 µM, respectively. Moreover, the “Ratio CC50/IC50” value was above 17.6 in data set [2], above 3 in data set [5] and above 8.5 in data set [6]. Also, the CC50 at 72 h in data set [3] and in data set [7] was above 300 µM throughout. In addition, the CC90 at 72 h in data set [3] and in data set [7] was above 300 µM in each case.

For the compound `Clc1ccc([C@@H]2C[C@@H]3Cc4ccc5ccccc5c4N2O3)cc1`, the IC50 in the data set on Trypanosoma cruzi [1] was 38.8 µM; with Leishmania chagasi, 35.4 µM; in the data set on Trypanosoma cruzi [4], 16.2 µM. For the same compound, the figures for the IC90 in the data set on Trypanosoma cruzi [1], in the data set with Leishmania chagasi and in the data set with Trypanosoma cruzi [4] were 105 µM, 43.1 µM and 83.4 µM, respectively. The “Ratio CC50/IC50” value in data set [2] was 7.4; in data set [5] it was above 17.7; in data set [6], above 8.5. Further, the CC50 at 72 h in data set [3] is 287 µM; in data set [7] it was above 300 µM. The CC90 at 72 h in data set [3] and in data set [7] was above 300 µM in each case.

As to `Clc1ccc([C@@H]2C[C@@H]3Cc4ccc5ccccc5c4N2O3)c(Cl)c1`, the results for the IC50 with Trypanosoma cruzi [1], in the data set with Leishmania chagasi and with Trypanosoma cruzi [4] were 52.7 µM, 22.1 µM and above 250 µM, respectively. The IC90 in the data set on Trypanosoma cruzi [1] is above 250 µM; in the data set on Leishmania chagasi, 45.8 µM; in the data set on Trypanosoma cruzi [4], above 250 µM. Moreover, the “Ratio CC50/IC50” value is given as 1 in data set [2], below 0.2 in data set [5] and above 11.3 in data set [6]. Moreover, the 50% cytotoxic concentration (CC50) at 72 h in data set [3] was 55 µM; in data set [7] it was above 250 µM. The CC90 at 72 h in data set [3] and in data set [7] was above 250 µM throughout.

`Fc1ccc([C@@H]2C[C@@H]3Cc4ccc5ccccc5c4N2O3)cc1`: the IC50 is 90.5 µM with Trypanosoma cruzi [1], 70.4 µM in the data set with Leishmania chagasi and above 100 µM in the data set with Trypanosoma cruzi [4]. Besides, the IC90 in the data set on Trypanosoma cruzi [1] was above 300 µM; in the data set on Leishmania chagasi, 113 µM; with Trypanosoma cruzi [4], above 100 µM. Further, the “Ratio CC50/IC50” value in data set [2] is above 3.3; in data set [5] it was above 3; in data set [6], above 4.3. For the same compound, the CC50 at 72 h in data set [3] and in data set [7] was above 300 µM throughout. Besides, the CC90 at 72 h in data set [3] and in data set [7] was above 300 µM in each case.

On to `Brc1cccc([C@@H]2C[C@@H]3Cc4ccc5ccccc5c4N2O3)c1`, for which the IC50 in the data set with Trypanosoma cruzi [1] worked out at 17.5 µM; in the data set with Leishmania chagasi, 10.4 µM; in the data set on Trypanosoma cruzi [4] it was 18.4 µM. Also, the IC90 with Trypanosoma cruzi [1] was determined as 82.3 µM; with Leishmania chagasi, 31.3 µM; with Trypanosoma cruzi [4] it was 76.3 µM. In addition, the “Ratio CC50/IC50” value in data set [2] is above 14.3; in data set [5], above 13.6; in data set [6], above 24. In addition, the CC50 at 72 h in data set [3] and in data set [7] was above 250 µM throughout. In addition, the CC90 at 72 h in data set [3] and in data set [7] was above 250 µM each time.

As for `Clc1ccccc1[C@@H]1C[C@@H]2Cc3ccc4ccccc4c3N1O2`, the IC50 in the data set with Trypanosoma cruzi [1] was 100 µM; with Leishmania chagasi, 184 µM; with Trypanosoma cruzi [4], above 100 µM. Besides, the IC90 in the data set on Trypanosoma cruzi [1] is 293 µM; in the data set with Leishmania chagasi, above 300 µM; in the data set on Trypanosoma cruzi [4] it was above 100 µM. The “Ratio CC50/IC50” value in data set [2] is listed as 0.4; in data set [5], below 0.4; in data set [6], above 1.6. Also, the cytotoxic concentration (CC50) at 72 h in data set [3] was 37.2 µM; in data set [7], above 300 µM. For the same compound, the CC90 at 72 h in data set [3] and in data set [7] was above 300 µM each time.

As for `COc1cccc([C@@H]2C[C@@H]3Cc4ccc5ccccc5c4N2O3)c1`, the IC50 in the data set on Trypanosoma cruzi [1] stood at 82.7 µM; in the data set with Leishmania chagasi, 16.4 µM; with Trypanosoma cruzi [4], 89.6 µM. Further, the IC90 in the data set on Trypanosoma cruzi [1] is above 300 µM; in the data set on Leishmania chagasi, 49.5 µM; in the data set with Trypanosoma cruzi [4], above 100 µM. Also, the “Ratio CC50/IC50” value in data set [2] is above 3.6; in data set [5], above 3.3; in data set [6], above 18.3. Besides, the cytotoxic concentration (CC50) at 72 h in data set [3] and in data set [7] was above 300 µM each time. The CC90 at 72 h in data set [3] and in data set [7] was above 300 µM throughout.

Source of the values: ChEMBL document CHEMBL1154008, “Synthesis and in vitro activity of new tetrahydronaphtho[1,2-b]azepine derivatives against Trypanosoma cruzi and Leishmania chagasi parasites” (Bioorg Med Chem Lett, 2009).
